From ChEMBL document CHEMBL3286094, “Synthesis and biological evaluation of novel bisbenzimidazoles as Escherichia coli topoisomerase IA inhibitors and potential antibacterial agents” (J Med Chem, 2014)
In brackets after ≈: the same amount, converted by molar mass. Activity calls are given as the source filed them. No cut-off for these calls is given here.

How the values were obtained:
Escherichia coli [1] = experiment: Bactericidal activity against ampicillin/trimethoprim/nalidixic acid-resistant Escherichia coli 118 by agar plating method; type: functional
Escherichia coli [2] = experiment: Bactericidal activity against gentamicin/kanamycin/tetracycline/nalidixic acid-resistant Escherichia coli 360 by agar plating method; type: functional
Escherichia coli [3] = experiment: Bactericidal activity against ampicillin/tetracycline/gentamicin-resistant Escherichia coli 451 by agar plating method; type: functional
Escherichia coli [4] = experiment: Bactericidal activity against chloramphenicol/ampicillin/trimethoprim/ciprofloxacin/nalidixic acid-resistant Escherichia coli 59 by agar plating method; type: functional
Escherichia coli [5] = experiment: Bactericidal activity against ampicillin/kanamycin/trimethoprim/tetracyclin/ciprofloxacin/nalidixic acid-resistant Escherichia coli 81 by agar plating method; type: functional
Escherichia coli [6] = experiment: Bactericidal activity against chloramphenicol/ampicillin/kanamycin/trimethoprim/ciprofloxacin/nalidixic acid-resistant Escherichia coli 151 by agar plating method; type: functional
Escherichia coli [7] = experiment: Bactericidal activity against ampicillin/ciprofloxacin/gentamicin/tetracycline-resistant Escherichia coli 555 by agar plating method; type: functional
Escherichia coli [8] = experiment: Antibacterial activity against chloroamphenicol/ampicillin/kanamycin/trimethoprim/ciprofloxacin/nalidixic acid-resistant Escherichia coli 85 assessed as growth inhibition after 18 to 24 hrs by broth microdilution method; type: functional
Escherichia coli [9] = experiment: Antibacterial activity against gentamicin/kanamycin/tetracycline/nalidixic acid-resistant Escherichia coli 360 assessed as growth inhibition after 18 to 24 hrs by broth microdilution method; type: functional
Escherichia coli [10] = experiment: Antibacterial activity against ampicillin/tetracycline/gentamicin-resistant Escherichia coli 451 assessed as growth inhibition after 18 to 24 hrs by broth microdilution method; type: functional
Escherichia coli [11] = experiment: Antibacterial activity against chloramphenicol/ampicillin/trimethoprim/ciprofloxacin/nalidixic acid-resistant Escherichia coli 59 assessed as growth inhibition after 18 to 24 hrs by broth microdilution method; type: functional
Escherichia coli [12] = experiment: Bactericidal activity against multidrug-resistant Escherichia coli IP9 isolated from water source by agar plating method
Escherichia coli [13] = experiment: Bactericidal activity against tetracycline/trimethoprim-resistant Escherichia coli IST isolated from water source by agar plating method
Escherichia coli [14] = experiment: Bactericidal activity against ampicillin/trimethoprim/piperacillin-resistant Escherichia coli MKNJ isolated from water source by agar plating method
Escherichia coli [15] = experiment: Antibacterial activity against multidrug-resistant Escherichia coli IP9 isolated from water source assessed as growth inhibition after 18 to 24 hrs by broth microdilution method
Escherichia coli [16] = experiment: Antibacterial activity against multidrug-resistant Escherichia coli IS 54 isolated from water source assessed as growth inhibition after 18 to 24 hrs by broth microdilution method; details: IS 54, Water
Escherichia coli [17] = experiment: Inhibition of Escherichia coli DNA topoisomerase-1A using supercoiled pHOT1 plasmid DNA as substrate assessed as inhibition of DNA relaxation at 5 to 100 uM after 30 mins by agarose gel electrophoresis in presence of 25 mM MgCl2
[18] = Binding affinity to d(ATATATATATATAT)2 DNA (unknown origin) by fluorescence spectroscopic analysis
Summary of the method: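 Fluorescence titration of the compound with a poly(AT) DNA sequence, with the binding constant derived from the titration.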

Escherichia coli [19] = experiment: Binding affinity to Escherichia coli DNA topoisomerase-1A by isothermal titration calorimetric analysis in presence of MgCl2/KCl
Summary of the method: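 Isothermal titration calorimetry with sequential injections of EcTopo 1A into the compound solution. Raw heats were corrected using injections of identical amounts of EcTopo 1A into buffer alone. Binding affinity constant and binding free energy were derived from the thermogram.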

Escherichia coli [20] = experiment: Antibacterial activity against Escherichia coli ATCC 25922 in iv dosed Balb/c systemic infection model assessed as increase in survival administered single bolus dose measured every day for 7 days; type: functional
Summary of the method: (§1)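 Mice were infected intraperitoneally with E. coli ATCC 25922 suspended in saline. Treatment was a single bolus intravenous tail-vein injection at 3, 5 or 7 mg/kg body weight, dissolved in sterile water. A vehicle-only group served as control. Survival was monitored after infection.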

Escherichia coli [21] = experiment: Antibacterial activity against Escherichia coli ATCC 25922 in Balb/c systemic infection model assessed as increase in survival at 7 mg/kg, iv administered single bolus dose measured every day for 7 days relative to vehicle-treated control; type: functional; details: ATCC 25922, in Mus musculus, 168 h; summary of the method: as §1
Escherichia coli [22] = experiment: Antibacterial activity against Escherichia coli ATCC 25922 in iv dosed Balb/c neutropenic thigh infection model assessed as concentration required to cause 1 log10CFU reduction per gram of thigh administered as single bolus dose at 2 hrs post inoculation measured after 24 hrs; type: functional
Summary of the method: (§2)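 Neutropenic thigh infection with E. coli ATCC 25922. Compound was dosed at 3 and 5 mg/kg body weight/day. Read-out was thigh bacterial burden, expressed as log reduction and compared with the static level.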

Escherichia coli [23] = experiment: Antibacterial activity against Escherichia coli ATCC 25922 in iv dosed Balb/c neutropenic thigh infection model assessed as concentration required to cause 3 log10CFU reduction per gram of thigh administered as single bolus dose at 2 hrs post inoculation measured after 24 hrs; type: functional; summary of the method: as §2
Escherichia coli [24] = experiment: Antibacterial activity against Escherichia coli ATCC 25922 in iv dosed Balb/c neutropenic thigh infection model assessed as reduction of bacterial burden in thigh administered as single bolus dose at 2 hrs post inoculation measured after 24 hrs; type: functional; summary of the method: as §2

Row | SMILES | MBC (Escherichia coli [1]) [µg/mL] | MBC (Escherichia coli [2]) [µg/mL] | MBC (Escherichia coli [3]) [µg/mL] | MBC (Escherichia coli [4]) [µg/mL] | MBC (Escherichia coli [5]) [µg/mL] | MBC (Escherichia coli [6]) [µg/mL] | MBC (Escherichia coli [7]) [µg/mL] | MIC50 (Escherichia coli [8]) [µg/mL] | MIC90 (Escherichia coli [8]) [µg/mL] | MIC50 (Escherichia coli [9]) [µg/mL] | MIC90 (Escherichia coli [9]) [µg/mL] | MIC50 (Escherichia coli [10]) [µg/mL] | MIC90 (Escherichia coli [10]) [µg/mL] | MIC50 (Escherichia coli [11]) [µg/mL] | MIC90 (Escherichia coli [11]) [µg/mL] | MBC (Escherichia coli [13]) [µg/mL] | MBC (Escherichia coli [14]) [µg/mL] | MIC50 (Escherichia coli [15]) [µg/mL] | MIC50 (Escherichia coli [16]) [µg/mL] | MIC90 (Escherichia coli [16]) [µg/mL] | other results
1 | CCOc1ccc(-c2nc3ccc(-c4nc5ccc(N6CCN(CC)CC6)cc5[nH]4)cc3[nH]2)cc1 | 2 (≈ 4.29 µM) | 64 (≈ 137 µM) | 4 (≈ 8.57 µM) | 8 (≈ 17.1 µM) | 8 (≈ 17.1 µM) | 8 (≈ 17.1 µM) | 16 (≈ 34.3 µM) | 4 (≈ 8.57 µM) | 6.9 (≈ 14.8 µM) | 3 (≈ 6.43 µM) | 58.1 (≈ 125 µM) | 2 (≈ 4.29 µM) | 3.6 (≈ 7.72 µM) | 4 (≈ 8.57 µM) | 7.4 (≈ 15.9 µM) | 8 (≈ 17.1 µM) | 8 (≈ 17.1 µM) | 4 (≈ 8.57 µM) | 4 (≈ 8.57 µM) | 7.1 (≈ 15.2 µM) | MBC (Escherichia coli [12]): 8 µg/mL (≈ 17.1 µM); MIC90 (Escherichia coli [15]): 7.2 µg/mL (≈ 15.4 µM)
2 | CCOc1ccc(-c2nc3ccc(-c4nc5ccc(N6CCN(CCN(C)C)CC6)cc5[nH]4)cc3[nH]2)cc1 | 16 (≈ 31.4 µM) | 128 (≈ 251 µM) | 64 (≈ 126 µM) | 32 (≈ 62.8 µM) | 64 (≈ 126 µM) | 64 (≈ 126 µM) | 64 (≈ 126 µM) | 16 (≈ 31.4 µM) | 28.6 (≈ 56.1 µM) | 64 (≈ 126 µM) | 121 (≈ 237 µM) | 32 (≈ 62.8 µM) | 55.3 (≈ 109 µM) | 16 (≈ 31.4 µM) | 28.8 (≈ 56.5 µM) | 64 (≈ 126 µM) | 32 (≈ 62.8 µM) | 64 (≈ 126 µM) | 32 (≈ 62.8 µM) | 60.6 (≈ 119 µM) | MBC (Escherichia coli [12]): 128 µg/mL (≈ 251 µM); MIC90 (Escherichia coli [15]): 118 µg/mL (≈ 232 µM)
3 | CCCN1CCN(c2ccc3nc(-c4ccc5nc(-c6ccc(OCC)cc6)[nH]c5c4)[nH]c3c2)CC1 | 2 (≈ 4.16 µM) | 2 (≈ 4.16 µM) | 2 (≈ 4.16 µM) | 4 (≈ 8.32 µM) | 2 (≈ 4.16 µM) | 2 (≈ 4.16 µM) | 8 (≈ 16.6 µM) | 1 (≈ 2.08 µM) | 1.7 (≈ 3.54 µM) | 1 (≈ 2.08 µM) | 1.6 (≈ 3.33 µM) | 1 (≈ 2.08 µM) | 1.7 (≈ 3.54 µM) | 2 (≈ 4.16 µM) | 3.4 (≈ 7.07 µM) | 2 (≈ 4.16 µM) | 4 (≈ 8.32 µM) | 1 (≈ 2.08 µM) | 0.5 (≈ 1.04 µM) | 1.6 (≈ 3.33 µM) | inhibition (Escherichia coli [17]): Active; K [18]: 7 ×10⁷ /M; Ka (Escherichia coli [19]): 6.8 ×10⁶ /M; Activity (Escherichia coli [20]): Dose-dependent effect; ED50 (Escherichia coli [20]; ATCC 25922, in Mus musculus, 168 h): 5 mg/kg; survival at 7 mg/kg (Escherichia coli [21]): 75%; Activity (Escherichia coli [22]): 3 mg/kg/day; Activity (Escherichia coli [23]): 5 mg/kg/day; Activity (Escherichia coli [24]): Dose-dependent effect; MIC50 (Escherichia coli [24]; ATCC 25922, Thigh): 0.2 µg/mL (≈ 0.416 µM); MBC (Escherichia coli [12]): 4 µg/mL (≈ 8.32 µM); MIC90 (Escherichia coli [15]): 3.1 µg/mL (≈ 6.45 µM)
4 | CCCN1CCN(c2ccc3nc(-c4ccc5nc(-c6ccc(OC)c(OC)c6)[nH]c5c4)[nH]c3c2)CC1 | 4 (≈ 8.05 µM) | 16 (≈ 32.2 µM) | 8 (≈ 16.1 µM) | 8 (≈ 16.1 µM) | 16 (≈ 32.2 µM) | 16 (≈ 32.2 µM) | 32 (≈ 64.4 µM) | 8 (≈ 16.1 µM) | 15.2 (≈ 30.6 µM) | 8 (≈ 16.1 µM) | 15.2 (≈ 30.6 µM) | 4 (≈ 8.05 µM) | 7.6 (≈ 15.3 µM) | 4 (≈ 8.05 µM) | 7.5 (≈ 15.1 µM) | 16 (≈ 32.2 µM) | 8 (≈ 16.1 µM) | 8 (≈ 16.1 µM) | 8 (≈ 16.1 µM) | 14.8 (≈ 29.8 µM) | MBC (Escherichia coli [12]): 16 µg/mL (≈ 32.2 µM); MIC90 (Escherichia coli [15]): 15.4 µg/mL (≈ 31 µM)
5 | COc1ccc(-c2nc3ccc(-c4nc5ccc(N6CCN(c7ncccn7)CC6)cc5[nH]4)cc3[nH]2)cc1OC | 8 (≈ 15 µM) | – | 32 (≈ 60.1 µM) | 32 (≈ 60.1 µM) | 32 (≈ 60.1 µM) | 32 (≈ 60.1 µM) | 64 (≈ 120 µM) | 32 (≈ 60.1 µM) | 55.8 (≈ 105 µM) | > 128 | – | 16 (≈ 30 µM) | 28.8 (≈ 54.1 µM) | 16 (≈ 30 µM) | 30.2 (≈ 56.7 µM) | 32 (≈ 60.1 µM) | 64 (≈ 120 µM) | 128 (≈ 240 µM) | 32 (≈ 60.1 µM) | 61.6 (≈ 116 µM) | –
6 | COc1ccc(-c2nc3ccc(-c4nc5ccc(N6CCN(c7ccncc7)CC6)cc5[nH]4)cc3[nH]2)cc1OC | 2 (≈ 3.76 µM) | 2 (≈ 3.76 µM) | 4 (≈ 7.52 µM) | 4 (≈ 7.52 µM) | 4 (≈ 7.52 µM) | 2 (≈ 3.76 µM) | 64 (≈ 120 µM) | 2 (≈ 3.76 µM) | 3.6 (≈ 6.77 µM) | 1 (≈ 1.88 µM) | 1.7 (≈ 3.2 µM) | 2 (≈ 3.76 µM) | 3.6 (≈ 6.77 µM) | 1 (≈ 1.88 µM) | 3.6 (≈ 6.77 µM) | 1 (≈ 1.88 µM) | 4 (≈ 7.52 µM) | 2 (≈ 3.76 µM) | 1 (≈ 1.88 µM) | 1.7 (≈ 3.2 µM) | MBC (Escherichia coli [12]): 4 µg/mL (≈ 7.52 µM); MIC90 (Escherichia coli [15]): 3.6 µg/mL (≈ 6.77 µM)
